In ChEMBL document CHEMBL2331390, “Telomere shortening and cell senescence induced by perylene derivatives in A549 human lung cancer cells” (Bioorg Med Chem, 2013):
Calls of active or inactive are those of the source. No cut-off for these calls is given here.

How the values were obtained:
A549 [1] = assay: Binding affinity to human TERT promoter DNA sequence in human A549 cells assessed as telomere restriction fragment length at 0.8 uM after 18 days by TeloTAGGG-based chemiluminescence assay (reference value: 3.6 kb); type: cell-based
Summary of the method: (§1)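 Genomic DNA from A549 cells kept long-term with 0.4 or 0.8 μM compound (medium changed every 3 days, replated every 6 days). DNA isolated with DNAzol. 2 µg digested with RsaI/HinfI, run on 0.8% agarose, Southern-blotted, hybridized with DIG-labeled telomeric probe, anti-DIG alkaline phosphatase, chemiluminescence. Mean TRF = Σ(ODi)/Σ(ODi/Li).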

A549 [2] = assay: Cytotoxicity against human A549 cells assessed as colony formation at 0.8 uM incubated for 6 days followed by subculturing in compound-free medium measured after 14 days by crystal violet staining method relative to control; type: functional
Summary of the method: (§2)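 A549 cells from the long-term culture (0.4 or 0.8 μM, medium changed every 3 days, replated every 6 days) were collected on the stated day. 2×10^3 cells seeded per 10-cm dish, fed every 4-5 days. Colonies stained with crystal violet after 14 days and counted; expressed as % of control. Controls under 25 colonies excluded. Three independent experiments.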

A549 [3] = assay: Cytotoxicity against human A549 cells assessed as colony formation at 0.4 uM incubated for 54 days followed by subculturing in compound-free medium measured after 14 days by crystal violet staining method relative to control; type: functional; summary of the method: as §2
[4] = Binding affinity to TSG4 primer DNA (unknown origin) assessed as inhibition of telomerase-mediated extension of primer […] by fluorescence-based TRAP assay
Summary of the method: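 Cell-free TRAP. Compound preincubated with TSG4 primer in telomerase buffer (20 mM Tris-HCl pH 7.4, 1.5 mM MgCl2, 63 mM KCl, 1 mM EGTA, 200 µM dNTPs) at 37 °C for 2 h. Crude telomerase (50 ng) from telomerase-transfected HEK293T added, 30 °C for 30 min. Compound removed by phenol-chloroform, products ethanol-precipitated, PCR with FAM-tagged primer, 8% native PAGE, phosphoimaging. IC50 ± SD from three experiments.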

A549 [5] = assay: Binding affinity to human TERT promoter DNA sequence in human A549 cells assessed as telomere restriction fragment length at 0.4 uM after 24 days by TeloTAGGG-based chemiluminescence assay (reference value: 3.6 kb); type: cell-based; summary of the method: as §1
Homo sapiens [6] = species on record: Homo sapiens; assay: Binding affinity to human TERT1 5'-AAGGGGAGGGGCTGGGAGGGCCCGGA-3' DNA assessed as induction of intramoleculsr G-quadruplex formation after 10 hrs by PAGE analysis
Summary of the method: (§3)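 FAM-labeled G-rich strand (2 µM) and complementary C-rich strand (2 µM) with compound in 10 mM Tris-HCl pH 7.4, 100 mM KCl. Heated to 95 °C for 5 min, slowly cooled to 55 °C, held 10 h, then cooled to 4 °C. Duplex vs G-quadruplex resolved on 16% native PAGE with 50 mM KCl (4 °C, 350 V, 10 h) and fluorescence-imaged.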

A549 [7] = assay: Binding affinity to human TERT promoter DNA sequence in human A549 cells assessed as decrease in TERT mRNA expression at 6 uM after 24 hrs by semi-quantitative PCR analysis relative to control; type: cell-based; set-up: scale not given: the % may be the effect or the level left
Summary of the method: (§4)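 A549 cells (3.0×10^5) grown 24 h in RPMI 1640 + 10% FBS at 37 °C, 5% CO2, then exposed to compound for 24 h. Total RNA by Trizol, reverse transcribed, hTERT amplified with specific primers. Semi-quantitative and real-time SYBR Green PCR (45 cycles), standard-curve method, normalized to GAPDH. Three independent experiments.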

A549 [8] = assay: Binding affinity to human TERT promoter DNA sequence in human A549 cells assessed as telomere restriction fragment length at 0.4 uM after 6 days by TeloTAGGG-based chemiluminescence assay (reference value: 3.6 kb); type: cell-based; summary of the method: as §1
Homo sapiens [9] = species on record: Homo sapiens; assay: Binding affinity to human TERT2 5'-GGGGGCTGGGCCGGGGACCCGGGAGGGGTCGGGACGGGGCGGGG-3' DNA assessed as induction of intermolecular G-quadruplex formation at 8 to 32 uM after 10 hrs by PAGE analysis; summary of the method: as §3
A549 [10] = assay: Cytotoxicity against human A549 cells assessed as colony formation at 0.4 uM incubated for 24 days followed by subculturing in compound-free medium measured after 14 days by crystal violet staining method relative to control; type: functional; summary of the method: as §2
A549 [11] = assay: Antiproliferative activity against human A549 cells assessed as effect on population doubling at 0.4 uM up to 42 days; type: functional, cell-based
Summary of the method: (§5)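 A549 cells (1.5×10^5) seeded in RPMI 1640 + 10% FBS with 0.4 or 0.8 μM perylene or medium only. Medium changed every 3 days. Every 6 days, at confluence, cells were trypsinized, counted by hemocytometer and replated at 1.5×10^5. Population doublings n = (log Pn − log P0)/log 2, cumulated against time. Three independent experiments.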

A549 [12] = assay: Binding affinity to human TERT promoter DNA sequence in human A549 cells assessed as telomere restriction fragment length at 0.4 uM after 54 days by TeloTAGGG-based chemiluminescence assay (reference value: 3.6 kb); type: cell-based; summary of the method: as §1
Homo sapiens [13] = species on record: Homo sapiens; assay: Binding affinity to human TERT2 5'-GGGGGCTGGGCCGGGGACCCGGGAGGGGTCGGGACGGGGCGGGG-3' DNA assessed as induction of intramolecular G-quadruplex formation at 4 uM after 10 hrs by PAGE analysis; summary of the method: as §3
A549 [14] = assay: Cytotoxicity against human A549 cells assessed as colony formation at 0.8 uM incubated for 24 days followed by subculturing in compound-free medium measured after 14 days by crystal violet staining method relative to control; type: functional; summary of the method: as §2
A549 [15] = assay: Antiproliferative activity against human A549 cells assessed as cell division arrest at 0.8 uM measured on day 36; type: functional, cell-based; summary of the method: as §5
A549 [16] = assay: Antiproliferative activity against human A549 cells assessed as decrease in cell viability at 0.4 uM after 42 days; type: functional, cell-based; summary of the method: as §5
A549 [17] = assay: Induction of senescence in human A549 cells assessed as cell enlargement at 0.4 uM incubated for 54 days followed by subculturing on compound-free medium measured after 48 hrs by fluorescence microscopic analysis; type: functional, cell-based
Summary of the method: (§6)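 A549 cells from the long-term treatment replated and grown 48 h. Fixed in 2% formaldehyde/0.2% glutaraldehyde for 5 min at RT. Stained overnight with 1 mg/ml X-gal in pH 6 citrate/phosphate buffer with 5 mM ferro/ferricyanide, 150 mM NaCl, 2 mM MgCl2. Enlarged blue cells scored by microscopy.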

A549 [18] = assay: Antiproliferative activity against human A549 cells assessed as decrease in population doubling at 0.4 uM after 42 days; type: functional, cell-based; summary of the method: as §5
A549 [19] = assay: Binding affinity to human TERT promoter DNA sequence in human A549 cells assessed as telomere restriction fragment length at 0.8 uM after 30 days by TeloTAGGG-based chemiluminescence assay (reference value: 3.6 kb); type: cell-based; summary of the method: as §1
Homo sapiens [20] = species on record: Homo sapiens; assay: Binding affinity to human telomeric 5'-AGATAGTTAGGGTTAGGGTTAGGGTTAGGGTT-3' DNA assessed as induction of intramoleculsr G-quadruplex formation after 10 hrs by PAGE analysis; summary of the method: as §3
A549 [21] = assay: Antiproliferative activity against human A549 cells assessed as decrease in population doubling at 0.8 uM after 18 days; type: functional, cell-based; summary of the method: as §5
A549 [22] = assay: Cytotoxicity against human A549 cells assessed as colony formation at 0.4 uM incubated for 6 days followed by subculturing in compound-free medium measured after 14 days by crystal violet staining method relative to control; type: functional; summary of the method: as §2
A549 [23] = assay: Binding affinity to human TERT promoter DNA sequence in human A549 cells assessed as decrease in TERT mRNA expression after 24 hrs by semi-quantitative PCR analysis; type: cell-based; summary of the method: as §4
A549 [24] = assay: Binding affinity to human TERT promoter DNA sequence in human A549 cells assessed as telomere restriction fragment length at 0.8 uM after 6 days by TeloTAGGG-based chemiluminescence assay (reference value: 3.6 kb); type: cell-based; summary of the method: as §1
A549 [25] = assay: Binding affinity to human TERT promoter DNA sequence in human A549 cells assessed as inhibition of telomerase-mediated MTS primer extension after 24 hrs by fluorescence-based TRAP assay; type: cell-based
Summary of the method: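 A549 cells exposed to compound for 24 h, lysed in CHAPS buffer, protein measured by Bradford. 6 µg lysate protein used as telomerase source in fluorescent TRAP with MTS primer (no G-quadruplex motif), with no phenol-chloroform step. FAM-primer PCR, native PAGE, fluorescence quantified. Mean ± SD of three experiments.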

A549 [26] = assay: Induction of senescence in human A549 cells assessed as increase in beta-galactosidase activity at 0.4 uM incubated for 54 days followed by subculturing on compound-free medium measured after 48 hrs by fluorescence microscopic analysis; type: functional, cell-based; summary of the method: as §6
A549 [27] = assay: Cytotoxicity against human A549 cells assessed as reduction in colony formation incubated for 24 days followed by subculturing in compound-free medium measured after 14 days by crystal violet staining method; type: functional, cell-based; summary of the method: as §2

- IC50 [4]: 800 nM
- inhibition [4]: Dose-dependent effect
- Activity (Homo sapiens [6]): Dose-dependent effect
- Activity (Homo sapiens [9]): Active
- Activity (Homo sapiens [13]): Active
- Activity (Homo sapiens [20]): Dose-dependent effect
SMILES: CCN(CC)CCN1C(=O)c2ccc3c4cccc5c(N6CCNCC6)ccc(c6ccc(c2c36)C1=O)c54
- Activity (A549 [1]): 3.5 kilobase
- Activity (A549 [2]): 100%
- Activity (A549 [3]): 60%
- Activity (A549 [5]): 3.5 kilobase
- Activity (A549 [7]): 37%
- Activity (A549 [8]): 3.6 kilobase
- Activity (A549 [10]): 73%
- Activity (A549 [11]): inactive
- Activity (A549 [12]): 2.9 kilobase
- Activity (A549 [14]): 35%
- Activity (A549 [15]): Active
- Activity (A549 [16]): inactive
- Activity (A549 [17]): Active
- Activity (A549 [18]): Active
- Activity (A549 [19]): 3.2 kilobase
- Activity (A549 [21]): Active
- Activity (A549 [22]): 100%
- Activity (A549 [23]): Dose-dependent effect
- Activity (A549 [24]): 3.6 kilobase
- Activity (A549 [25]): Dose-dependent effect
- Activity (A549 [26]): Active
- Activity (A549 [27]): Dose-dependent effect
